Data set [1] can be described thus: Metabolic stability in Wistar rat plasma assessed as half life by HPLC analysis. Format: ADME, cell-free. The procedure, abridged:
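Peptide at 1 mg/mL in sterile PBS pH 7.4 was mixed 1:1 with thawed, centrifuged Wistar rat plasma supernatant and incubated at 37°C in triplicate. Samples at 0, 1, 2, 3, 4, 6 and 24 h were quenched with acetonitrile and then 2% TFA/water, and analysed by HPLC with inline electrospray MS.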

Data set [2] addresses Kappa-type opioid receptor (Homo sapiens, UniProt P41145). Nature of the data set: Displacement of [3H]U69593 from human kappa opioid receptor expressed in CHO-K1 cells incubated for 1 hr by 1450 microbeta scintillation counter analysis. Format: cell-based. In short, it runs like this: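 Membranes from transiently KOR-transfected CHO-K1 cells (~2 µg/well) used in SPA with 3H-U69,593 (1 nM). Competitor ranged 1 pM–10 µM in 50 mM Tris-HCl pH 7.4, 5 mM MgCl2, 0.1% BSA. Incubated 1 h at room temperature with shaking. Nonspecific binding defined with 10 µM dynorphin A. Sigmoidal dose-response fit; at least three independent experiments in triplicate.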

Where a SMILES comes first, the peptide text is derived from it.

Drawing on ChEMBL document CHEMBL5252514, “Conopeptide-Derived κ-Opioid Agonists (Conorphins): Potent, Selective, and Metabolic Stable Dynorphin A Mimetics with Antinociceptive Properties” (J Med Chem, 2016), this text covers half-life and Ki for 31 compounds.

Chain of Kappa-type opioid receptor (P41145 whole entry): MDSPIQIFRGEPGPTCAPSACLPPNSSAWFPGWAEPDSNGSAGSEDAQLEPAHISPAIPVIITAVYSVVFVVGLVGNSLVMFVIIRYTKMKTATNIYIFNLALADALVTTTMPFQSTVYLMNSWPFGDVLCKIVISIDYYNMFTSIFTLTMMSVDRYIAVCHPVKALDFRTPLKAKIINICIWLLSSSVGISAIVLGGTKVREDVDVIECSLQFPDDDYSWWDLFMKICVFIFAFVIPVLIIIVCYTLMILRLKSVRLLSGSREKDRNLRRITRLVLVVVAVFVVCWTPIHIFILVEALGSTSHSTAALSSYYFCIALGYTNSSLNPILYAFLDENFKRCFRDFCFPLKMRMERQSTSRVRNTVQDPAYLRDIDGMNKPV

Regarding `N=C(N)NCCC[C@@H](NC(=O)[C@@H]1CCC(=O)N1)C(=O)N[C@H](CCCNC(=N)N)C(=O)N[C@@H](CCC(N)=O)C(=O)N[C@@H](CC1CCCCC1)C(=O)N[C@H]1C[Se]SC[C@@H](C(N)=O)NC1=O`, the half-life in data set [1] worked out at 6 h. For the same compound, the inhibition constant (Ki) in data set [2] came out at 7.8 nM. On the same counts, the results for `N=C(N)NCCC[C@H](NC(=O)[C@@H]1CCC(=O)N1)C(=O)N[C@H](CCCNC(=N)N)C(=O)N[C@@H](CCC(N)=O)C(=O)N[C@@H](CC1CCCCC1)C(=O)N[C@H]1CSSC[C@@H](C(N)=O)NC1=O` are 20 h and 16.1 nM. Consider `N=C(N)NCCC[C@@H](NC(=O)[C@@H](CCCNC(=N)N)NC(=O)[C@@H]1CCCN1C(=O)c1ccc2ccccc2c1)C(=O)N[C@@H](CCC(N)=O)C(=O)N[C@@H](CC1CCCCC1)C(=O)N[C@H]1CSSC[C@@H](C(N)=O)NC1=O`, for which the half-life in data set [1] was determined as 0.5 h. The compound also came in with a Ki in data set [2] of 0.07 nM. In the case of `N=C(N)NCCC[C@@H](NC(=O)[C@@H](CCCNC(=N)N)NC(=O)[C@@H]1CCCN1C(=O)c1ccc2ccccc2c1)C(=O)N[C@@H](CCC(N)=O)C(=O)N[C@@H](CC1CCCCC1)C(=O)N[C@H]1CSSC[C@@H](C(=O)O)NC1=O`, the half-life in data set [1] came out at 0.5 h. Also, the affinity in data set [2] corresponds to a Ki of 229 nM.

Consider `N=C(N)NCCC[C@@H](NC(=O)[C@@H]1Cc2ccccc2CN1)C(=O)N[C@H](CCCNC(=N)N)C(=O)N[C@@H](CCC(N)=O)C(=O)N[C@@H](CC1CCCCC1)C(=O)N[C@H]1C[Se][Se]C[C@@H](C(N)=O)NC1=O`, for which the half-life in data set [1] stood at 6 h. Moreover, the Ki in data set [2] is 2.4 nM.

On to `N=C(N)NCCC[C@@H](NC(=O)[C@H]1NCCc2ccccc21)C(=O)N[C@H](CCCNC(=N)N)C(=O)N[C@@H](CCC(N)=O)C(=O)N[C@@H](CC1CCCCC1)C(=O)N[C@H]1CSSC[C@@H](C(N)=O)NC1=O`, for which, in data set [1], the half-life is 0.75 h. The inhibitory constant (Ki) in data set [2] worked out at 1.18 nM. For `N=C(N)NCCC[C@@H](NC(=O)c1cc2ccccc2cc1N)C(=O)N[C@H](CCCNC(=N)N)C(=O)N[C@@H](CCC(N)=O)C(=O)N[C@@H](CC1CCCCC1)C(=O)N[C@H]1CSSC[C@@H](C(N)=O)NC1=O`, in data set [1], the half-life was determined as 1 h. Besides, the affinity in data set [2], expressed as Ki, was 0.64 nM. For `N=C(N)NCCC[C@@H](NC(=O)[C@@H](CCCNC(=N)N)NC(=O)[C@@H]1CCCN1C(=O)c1ccc(Cl)c(Cl)c1)C(=O)N[C@@H](CCC(N)=O)C(=O)N[C@@H](CS)C(=O)N[C@@H](CC1CCCCC1)C(=O)N[C@H]1CSSC[C@@H](C(N)=O)NC1=O`, the half-life in data set [1] is 1 h. This compound registered an inhibition constant Ki in data set [2] of 0.98 nM. Regarding `N=C(N)NCCC[C@@H](NC(=O)[C@@H]1CCC(=O)N1)C(=O)N[C@H](CCCNC(=N)N)C(=O)N[C@@H](CCC(N)=O)C(=O)N[C@@H](CC1CCCCC1)C(=O)N[C@H]1CSSCC[C@@H](C(N)=O)NC1=O`, in data set [2], the Ki came out at 1570 nM. In turn, `N=C(N)NCCC[C@H](NC(=O)[C@@H]1CCC(=O)N1)C(=O)N[C@@H](CCCNC(=N)N)C(=O)N[C@@H](CCC(N)=O)C(=O)N[C@@H](CC1CCCCC1)C(=O)N[C@H]1CCCCN(CC(N)=O)C1=O` (HELM PEPTIDE1{[Glp].R.R.Q.[Cha].[NC(=O)CN1CCCC[C@H](N[*:1])C1=O]}$$$$V2.0) showed a Ki in data set [2] of 12900 nM. In the case of `N=C(N)NCCC[C@@H](NC(=O)[C@@H](CCCNC(=N)N)NC(=O)[C@@H]1CCCN1C(=O)c1ccccc1)C(=O)N[C@@H](CCC(=O)O)C(=O)N[C@@H](CC1CCCCC1)C(=O)N[C@H]1CSSC[C@@H](C(N)=O)NC1=O`, in data set [2], the Ki is 19.4 nM. `N=C(N)NCCC[C@@H](NC(=O)[C@@H](CCCNC(=N)N)NC(=O)[C@@H]1CCCN1C(=O)c1ccccc1)C(=O)N[C@@H](CC(N)=O)C(=O)N[C@@H](CC1CCCCC1)C(=O)N[C@H]1CSSC[C@@H](C(N)=O)NC1=O` returned a Ki in data set [2] of 0.61 nM. As to `N=C(N)NCCC[C@@H](NC(=O)[C@@H](CCCNC(=N)N)NC(=O)[C@@H]1CCCN1C(=O)c1ccccc1)C(=O)NCC(=O)N[C@@H](CC1CCCCC1)C(=O)N[C@H]1CSSC[C@@H](C(N)=O)NC1=O`, the half-life in data set [1] came out at 1 h. This compound also registered an inhibitory constant (Ki) in data set [2] of 0.16 nM.

For the compound `CC[C@H](C)[C@H](NC(=O)[C@H](CCC(N)=O)NC(=O)[C@H](CCCNC(=N)N)NC(=O)[C@H](CCCNC(=N)N)NC(=O)[C@@H]1CSSC[C@H](NC(=O)[C@@H](N)CC(N)=O)C(=O)N1)C(N)=O` (HELM PEPTIDE1{N.C.C.R.R.Q.I.[am]}$PEPTIDE1,PEPTIDE1,2:R3-3:R3$$$V2.0), the Ki in data set [2] was determined as 14700 nM. As for `N=C(N)NCCC[C@@H](NC(=O)[C@@H](CCCNC(=N)N)NC(=O)[C@@H]1CCCN1C(=O)c1ccccc1)C(=O)N[C@@H](CO)C(=O)N[C@@H](CC1CCCCC1)C(=O)N[C@H]1CSSC[C@@H](C(N)=O)NC1=O`, in data set [2], the inhibition constant Ki is 0.42 nM. This Ki lies about 35000-fold lower than the previous one.

In turn, `N=C(N)NCCC[C@@H](NC(=O)[C@@H]1CCC(=O)N1)C(=O)N[C@H](CCCNC(=N)N)C(=O)N[C@@H](CCC(N)=O)C(=O)N[C@@H](CC1CCCCC1)C(=O)N[C@H]1CCSSC[C@@H](C(N)=O)NC1=O` returned an inhibition constant (Ki) in data set [2] of 783 nM. `CN(C(=O)[C@H](CC1CCCCC1)NC(=O)[C@H](CCC(N)=O)NC(=O)[C@@H](CCCNC(=N)N)NC(=O)[C@@H](CCCNC(=N)N)NC(=O)[C@@H]1CCCN1C(=O)c1ccccc1)[C@H]1CSSC[C@@H](C(N)=O)NC1=O`: the affinity in data set [2], expressed as Ki, was 15 nM. `N=C(N)NCCC[C@@H](NC(=O)Cc1cccc(Br)c1)C(=O)N[C@H](CCCNC(=N)N)C(=O)N[C@@H](CCC(N)=O)C(=O)N[C@@H](CC1CCCCC1)C(=O)N[C@H]1CSSC[C@@H](C(N)=O)NC1=O` had a Ki in data set [2] of 1.2 nM.

For the compound `CC(C)[C@H](NC(=O)[C@H](CCC(N)=O)NC(=O)[C@H](CCCNC(=N)N)NC(=O)[C@H](CCCNC(=N)N)NC(=O)[C@@H]1CSSC[C@H](NC(=O)[C@@H](N)CC(N)=O)C(=O)N1)C(=O)N[C@H]1CSSC[C@@H](C(N)=O)NC1=O` (HELM PEPTIDE1{N.C.C.R.R.Q.V.C.C.[am]}$PEPTIDE1,PEPTIDE1,2:R3-3:R3|PEPTIDE1,PEPTIDE1,8:R3-9:R3$$$V2.0), the affinity in data set [2] corresponds to a Ki of 664 nM.

Consider `N=C(N)NCCC[C@@H](NC(=O)[C@@H](CCCNC(=N)N)NC(=O)[C@@H]1CCCN1C(=O)c1ccc(Cl)cc1)C(=O)N[C@@H](CCC(N)=O)C(=O)N[C@@H](CC1CCCCC1)C(=O)N[C@H]1CSSC[C@@H](C(N)=O)NC1=O`, for which the half-life in data set [1] was determined as 1 h. The compound also displayed an inhibition constant (Ki) in data set [2] of 0.13 nM. Compound `N=C(N)NCCC[C@@H](NC(=O)c1ccc(F)cc1)C(=O)N[C@H](CCCNC(=N)N)C(=O)N[C@@H](CCC(N)=O)C(=O)N[C@@H](CC1CCCCC1)C(=O)N[C@H]1CSSC[C@@H](C(N)=O)NC1=O` registered a Ki in data set [2] of 5.4 nM. That is a single-digit nanomolar value. Still for that read-out and setting: next, `N=C(N)NCCC[C@@H](NC(=O)Cc1ccc(F)cc1)C(=O)N[C@H](CCCNC(=N)N)C(=O)N[C@@H](CCC(N)=O)C(=O)N[C@@H](CC1CCCCC1)C(=O)N[C@H]1CSSC[C@@H](C(N)=O)NC1=O`: 1.2 nM; `N=C(N)NCCC[C@@H](NC(=O)[C@@H](CCCNC(=N)N)NC(=O)[C@@H]1CCCN1C(=O)c1ccccc1)C(=O)N[C@@H](CCC(N)=O)C(=O)N[C@@H](CC1CCCCC1)C(N)=O`: 22500 nM. As to `N=C(N)NCCC[C@@H](NC(=O)[C@@H](CCCNC(=N)N)NC(=O)[C@@H]1CCCN1C(=O)c1ccccc1)C(=O)N[C@@H](CCC(N)=O)C(=O)N[C@@H](CC1CCCCC1)C(=O)N[C@H]1CSCSC[C@@H](C(N)=O)NC1=O`, the inhibition constant (Ki) in data set [2] stood at 15.8 nM. Consider `N=C(N)NCCC[C@@H](NC(=O)[C@@H](CCCNC(=N)N)NC(=O)[C@@H]1CCCN1C(=O)c1ccccc1)C(=O)N[C@@H](CCC(N)=O)C(=O)N[C@@H](CC1CCCCC1)C(=O)N1C[C@@H]2C[C@H]1C(=O)N[C@H](C(N)=O)CSS2`, for which the Ki in data set [2] turned out to be 786 nM. This Ki is about 50-fold higher than that of the compound before. `N=C(N)NCCC[C@@H](NC(=O)[C@@H](CCCNC(=N)N)NC(=O)[C@@H]1CCCN1C(=O)c1ccccc1)C(=O)N[C@@H](CC1CCCCC1)C(=O)N[C@H]1CSSCC(C(N)=O)NC1=O` (single isomer, unassigned) showed an inhibition constant Ki in data set [2] of 60 nM. The compound `CC[C@H](C)[C@H](NC(=O)[C@H](CCC(N)=O)NC(=O)[C@H](C)NC(=O)[C@H](CCCNC(=N)N)NC(=O)[C@@H]1CSSC[C@H](NC(=O)[C@@H](N)CC(N)=O)C(=O)N1)C(=O)N[C@H]1CSSC[C@@H](C(N)=O)NC1=O` (HELM PEPTIDE1{N.C.C.R.A.Q.I.C.C.[am]}$PEPTIDE1,PEPTIDE1,2:R3-3:R3|PEPTIDE1,PEPTIDE1,8:R3-9:R3$$$V2.0) yielded a Ki in data set [2] of 406 nM. This Ki is about 6.8-fold higher than that of the compound before. The compound `N=C(N)NCCC[C@@H](NC(=O)[C@@H](CCCNC(=N)N)NC(=O)[C@@H]1CCCN1C(=O)c1ccc([N+](=O)[O-])cc1)C(=O)N[C@@H](CCC(N)=O)C(=O)N[C@@H](CS)C(=O)N[C@@H](CC1CCCCC1)C(=O)N[C@H]1CSSC[C@@H](C(N)=O)NC1=O` yielded an inhibitory constant (Ki) in data set [2] of 2.2 nM. The same measure, in the same setting: the figure for `N=C(N)NCCC[C@@H](NC(=O)[C@@H](CCCNC(=N)N)NC(=O)[C@@H]1CCCN1C(=O)c1ccc(Cl)cc1)C(=O)N[C@@H](CCC(N)=O)C(=O)N[C@@H](CC1CCCCC1)C(=O)N[C@H]1CSSC[C@@H](C(=O)O)NC1=O` is 795 nM. `CC[C@H](C)[C@H](NC(=O)[C@H](CCCN=C(N)N)NC(=O)[C@H](CCCN=C(N)N)NC(=O)[C@H](CC(C)C)NC(=O)[C@H](Cc1ccccc1)NC(=O)CNC(=O)CNC(=O)[C@@H](N)Cc1ccc(O)cc1)C(=O)N[C@@H](CCCN=C(N)N)C(=O)N1CCC[C@H]1C(=O)N[C@@H](CCCCN)C(=O)N[C@@H](CC(C)C)C(=O)N[C@@H](CCCCN)C(N)=O`: in data set [2], the Ki is 0.4 nM. This Ki lies about 2000-fold lower than the previous one.

With `CC[C@H](C)[C@H](NC(=O)[C@H](CCCNC(=N)N)NC(=O)[C@H](CCCNC(=N)N)NC(=O)[C@H](CC(C)C)NC(=O)[C@H](Cc1ccccc1)NC(=O)CNC(=O)CNC(=O)[C@@H](N)Cc1ccc(O)cc1)C(=O)N[C@@H](CCCNC(=N)N)C(=O)N1CCC[C@H]1C(=O)N[C@@H](CCCCN)C(=O)N[C@@H](CC(C)C)C(=O)N[C@@H](CCCCN)C(=O)N[C@@H](Cc1c[nH]c2ccccc12)C(=O)N[C@@H](CC(=O)O)C(=O)N[C@@H](CC(N)=O)C(=O)N[C@@H](CCC(N)=O)C(N)=O`, the half-life in data set [1] is 2 h.
